The record followed here is ChEMBL document CHEMBL4308830, “Design, Synthesis, and Characterization of 4-Undecylpiperidine-2-carboxamides as Positive Allosteric Modulators of the Serotonin (5-HT) 5-HT2C Receptor” (J Med Chem, 2018).

The subject of one data set is CHO. Briefly: Cytotoxicity against CHO cells at 0.1 to 1000 nM after 1 hrs by LDH release assay. Format: cell-based, Cricetulus griseus. As to conditions: chinese hamster, 1 µM. The gist of the method:
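Lactate dehydrogenase release assay for cytotoxicity, compounds tested at 0.1 nM and 1 μM.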

In data set [1] the target is T1, 5-hydroxytryptamine receptor 2C (Homo sapiens) (UniProt P28335).
T1 sequence (whole entry): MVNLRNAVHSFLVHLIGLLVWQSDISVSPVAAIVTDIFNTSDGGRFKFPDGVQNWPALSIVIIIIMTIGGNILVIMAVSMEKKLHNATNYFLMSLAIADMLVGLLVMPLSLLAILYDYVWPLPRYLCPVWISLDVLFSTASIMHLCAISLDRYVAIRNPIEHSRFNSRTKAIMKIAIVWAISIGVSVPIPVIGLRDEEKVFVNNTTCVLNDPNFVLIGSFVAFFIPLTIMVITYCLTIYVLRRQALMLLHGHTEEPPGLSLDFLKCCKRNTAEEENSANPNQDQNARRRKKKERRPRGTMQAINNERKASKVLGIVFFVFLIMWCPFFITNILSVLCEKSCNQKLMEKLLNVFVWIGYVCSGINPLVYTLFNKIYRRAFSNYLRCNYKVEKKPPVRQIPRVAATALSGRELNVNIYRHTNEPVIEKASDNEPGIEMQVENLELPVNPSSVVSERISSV
Briefly: Intrinsic agonist activity at human 5-HT2CR expressed in CHO cells assessed as induction of intracellular calcium release at 1 nM incubated for 15 mins measured every 1 sec for 120 secs by calcium-4 dye based FLIPR assay. The format is functional, cell-based. The gist of the method:
(§1)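 CHO cells stably expressing human unedited INI 5-HT2CR were plated, serum-starved 3 h, then loaded with Calcium 4 dye plus 2.5 mM probenecid (60 min 37 °C, then 15 min RT). Compound (1 nM) was added; the read after this addition gave intrinsic agonism. 5-HT (10 pM–10 μM) followed 15 min later. FLIPR-TETRA: 10 s baseline, 1 s reads for 120 s after compound and 360 s after 5-HT. Emax came from 4-parameter fits, ≥3 biological replicates in triplicate.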

In data set [2] the target is T1, 5-hydroxytryptamine receptor 2C (Homo sapiens). Briefly: Positive allosteric modulation of human 5-HT2CR expressed in CHO cells assessed as 5-HT-induced intracellular calcium release at 1 nM preincubated for 15 mins followed by 5-HT addition by calcium-4 dye based FLIPR assay (reference value: 100%). Format: functional, cell-based. The gist of the method:
as §1

Activity calls are given as the source filed them. The calls are words filed in the database; no cut-off is given here.

Regarding `O=C(N[C@H](CO)[C@H](O)c1ccccc1)[C@H]1C[C@@H](CCC2CCCCC2)CCN1`, in the data set with CHO, the Activity result was “Non-Toxic”. Besides, the outcome in data set [1] was inactive. Moreover, in data set [2], the Emax is 89.6%.
For `CCCCCCCCCCC[C@@H]1CCN[C@H](C(=O)NC[C@H](O)CCl)C1`, the Activity entry in the data set with CHO was “Non-Toxic”. Besides, the result in data set [1] was inactive. Further, in data set [2], the Emax is 114%.
On to `O=C(N[C@H](CO)[C@H](O)c1ccccc1)[C@H]1C[C@@H](C2CCCCC2)CCN1`, for which the Activity entry in the data set on CHO is given as “Non-Toxic”. Further, the result in data set [1] was inactive. Besides, the Emax in data set [2] came out at 104%.
Turning to `CCCCCCCCCCC[C@@H]1CCN[C@H](C(=O)N[C@H](CO)[C@H](O)c2ccccc2)C1`, the Activity entry in the data set on CHO was “Non-Toxic”. For the same molecule, the result in data set [1] was inactive. The Emax in data set [2] was 85.1%.
The corresponding values for `O=C(N[C@H](CO)[C@H](O)c1ccccc1)[C@@H]1C[C@H](C2CCCCC2)CCN1` are “Non-Toxic”, “inactive” and 105%.
As for `CC1CCC(CC[C@@H]2CCN[C@H](C(=O)N[C@@H](CO)[C@@H](O)c3ccccc3)C2)CC1` (stereo partly drawn), the result in data set [1] was inactive. Also, the Emax in data set [2] was determined as 107%.
The corresponding values for `CC1CCC(CC[C@H]2CCN[C@@H](C(=O)N[C@@H](CO)[C@@H](O)c3ccccc3)C2)CC1` (stereo partly drawn) are “inactive” and 116%.
For `CCCCCCCCCCC[C@@H]1CCN[C@H](C(=O)NC[C@@H](O)CO)C1`, the outcome in data set [1] was inactive. Besides, the maximum response (Emax) in data set [2] was 106%.
The corresponding values for `CCCCCCCCCCC[C@@H]1CCN[C@H](C(=O)NC[C@H](O)CO)C1` are “inactive” and 114%.
The matching figures for `CCCCCCCCCCC[C@@H]1CCN[C@H](C(=O)N[C@@H](CO)C(=O)OC)C1`: “inactive” and 99.6%.
The matching figures for `CCCCCCCCCCC[C@@H]1CCN[C@H](C(=O)N[C@@H](CO)[C@@H](O)c2ccccc2)C1`: “inactive” and 109%.
Regarding `CCCCCCCCCCC[C@@H]1CCN[C@H](C(=O)N[C@@H](CO)[C@H](C)O)C1`, the result in data set [1] was inactive. Further, in data set [2], the Emax is 112%.
The matching figures for `CCCCCCCCCCC[C@@H]1CCN[C@H](C(=O)N[C@@H](Cc2cc3ccccc3[nH]2)C(=O)OC)C1`: “inactive” and 102%.
As for `CCCCCCCCCCC[C@@H]1CCN[C@H](C(=O)N[C@@H](Cc2ccc(O)cc2)C(=O)OC)C1`, the result in data set [1] was inactive. In addition, in data set [2], the Emax stood at 104%.
Take `CCCCCCCCCCC[C@@H]1CCN[C@H](C(=O)N[C@H](C(=O)OC)[C@H](C)O)C1`: the result in data set [1] was inactive. Further, the Emax in data set [2] is 102%.
On to `CCCCCCCCCCC[C@@H]1CCN[C@H](C(=O)N[C@H](CO)[C@@H](C)O)C1`, for which the result in data set [1] was inactive. Further, the Emax in data set [2] worked out at 111%.
The matching figures for `CCCCCCCCCCC[C@H]1CCN[C@@H](C(=O)N[C@@H](CO)[C@@H](O)c2ccccc2)C1`: “inactive” and 102%.
As for `CCCCCCCCCCC[C@H]1CCN[C@@H](C(=O)N[C@H](CO)[C@H](O)c2ccccc2)C1`, the result in data set [1] was inactive. Further, the maximum response (Emax) in data set [2] was found to be 93.9%.
The matching figures for `O=C(N[C@H](CO)[C@H](O)c1ccccc1)[C@@H]1C[C@H](CCC2CCCCC2)CCN1`: “inactive” and 96%.
Take `CCCCCCCCCCC[C@@H]1CCN[C@H](C(=O)NCCO)C1` (relative stereo): the Activity entry with CHO was “Non-Toxic”. In addition, the result in data set [1] was inactive. Further, the Emax in data set [2] was found to be 108%.
Consider `CCCCCCCCCCC[C@@H]1CCN[C@H](C(=O)NC(CO)CO)C1` (relative stereo), for which the Activity result in the data set with CHO is listed as “Non-Toxic”. Also, the result in data set [1] was inactive. The Emax in data set [2] came out at 108%.
As to `CCCCCCCCCCC[C@@H]1CCN[C@H](C(=O)NCCN2CCOCC2)C1` (relative stereo), the outcome in data set [1] was inactive. For the same molecule, the Emax in data set [2] stood at 107%.
The corresponding values for `CCCCCCCCCCC[C@@H]1CCN[C@H](C(=O)O)C1` (relative stereo) are “inactive” and 109%.
